In ChEMBL document CHEMBL5257040, “Discovery of VU2957 (Valiglurax): An mGlu4 Positive Allosteric Modulator Evaluated as a Preclinical Candidate for the Treatment of Parkinson's Disease” (ACS Med Chem Lett, 2019):
The source made the active and inactive calls. The calls are words filed in the database; no cut-off is given here.

Legend:
[1] = Volume of distribution at steady state in CD-1 mouse plasma at 1 mg/kg, iv and measured upto 24 hrs by LC-MS/MS analysis; assay type: ADME, organism-based; conditions: read-out: Vdss
Summary of the method: (§1)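 Single-dose iv and oral PK in separate arms: mouse 1 mg/kg iv / 3 mg/kg po, SD rat 0.2/3, beagle 0.5/3, cynomolgus 0.2/3 mg/kg. Plasma parameters (Vss, Tmax, F) are means of two to three animals per species.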

[2] = Drug uptake in plasma of haloperidol-induced catalepsy Sprague-Dawley rat model at 0.3 to 30 mg/kg,po; assay type: ADME, organism-based; conditions: in vivo, dose 0.3-30 mg/kg
Summary of the method: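 Rats were given haloperidol 1.5 mg/kg i.p. to induce catalepsy and dosed orally at 0.3–30 mg/kg, N = 8–10 per group. Total plasma and CSF concentrations were measured alongside the catalepsy read-out. Satellite rats were used for PK in the time-course study.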

[3] = Tmax in Beagle dog at 3 mg/kg, po and measured upto 24 hrs by LC-MS/MS analysis; assay type: ADME, organism-based, Canis lupus familiaris; conditions: in vivo; summary of the method: as §1
[4] = Volume of distribution at steady state in Beagle dog at 0.5 mg/kg, iv and measured upto 24 hrs by LC-MS/MS analysis; assay type: ADME, organism-based, Canis lupus familiaris; conditions: in vivo, read-out: Vdss; summary of the method: as §1
Rattus norvegicus [5] = assay: Reversal of haloperidol-induced catalepsy Sprague-Dawley rat model at 0.3 to 30 mg/kg,po; assay type: functional, organism-based; conditions: dose 0.3-30 mg/kg
Summary of the method: (§2)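 Sprague-Dawley rats received haloperidol 1.5 mg/kg i.p. to induce catalepsy, with the compound dosed orally at 0.3–30 mg/kg. Groups were 8–10 rats and compared with vehicle + haloperidol (p < 0.05). MED = lowest oral dose giving significant reversal.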

[6] = Oral bioavailability in Sprague-Dawley rat at 3 mg/kg and measured upto 24 hrs by LC-MS/MS analysis; assay type: ADME, organism-based; conditions: in vivo; summary of the method: as §1
[7] = Clearance in Sprague-Dawley rat plasma at 0.2 mg/kg, iv and measured upto 24 hrs by LC-MS/MS analysis; assay type: ADME, organism-based
Summary of the method: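 Single intravenous doses: mouse 1 mg/kg, SD rat 0.2 mg/kg, beagle dog 0.5 mg/kg, cynomolgus monkey 0.2 mg/kg. Plasma clearance, Vss and elimination half-life came from the plasma profiles. Values are means of two to three animals.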

[8] = Metabolic stability in human liver microsomes assessed as intrinsic clearance at 1 uM preincubated for 5 mins followed by NADPH addition and measured for 45 mins by LC/MS/MS analysis; assay type: ADME, Microsome; conditions: time 50 min, read-out: CLH
[9] = Brain to plasma permeability coefficient, Kp in Sprague-Dawley rat at 0.2 mg/kg, iv and measured upto 24 hrs by LC-MS/MS analysis; assay type: ADME, organism-based
Summary of the method: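 Total brain to total plasma partition coefficient (Kp) measured in mouse, SD rat and cynomolgus monkey. The unbound ratio (Kp,uu) was corrected with brain homogenate binding. Values are means of two to three animals.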

[10] = Solubility of compound in FaSSIF; assay type: ADME
[11] = Protein binding in human plasma assessed as fraction unbound incubated for 4 hrs by equilibrium dialysis based LC/MS/MS analysis; assay type: ADME, cell-free
[12] = Metabolic stability in dog liver microsomes assessed as intrinsic clearance at 1 uM preincubated for 5 mins followed by NADPH addition and measured for 45 mins by LC/MS/MS analysis; assay type: ADME, Canis lupus familiaris, Microsome; conditions: time 50 min, read-out: CLH
[13] = Protein binding in mouse plasma assessed as fraction unbound incubated for 4 hrs by equilibrium dialysis based LC/MS/MS analysis; assay type: ADME, cell-free
[14] = target: Metabotropic glutamate receptor 6 (Homo sapiens, UniProt O15303); assay: Positive allosteric modulator activity at human mGlu6 in human HEK cells co-expressing […] assessed as increase in by thallium flux preincubated for 2.5 mins followed by gluatamate addition by thallium flux assay; assay type: cell-based
[15] = Oral bioavailability in Cynomolgus monkey at 3 mg/kg and measured upto 24 hrs by LC-MS/MS analysis; assay type: ADME, organism-based, Macaca fascicularis; conditions: in vivo; summary of the method: as §1
[16] = target: Metabotropic glutamate receptor 4 (Rattus norvegicus) (UniProt P31423); assay: Positive allosteric modulator activity at rat mGlu4 in human HEK cells co-expressing […] assessed as maximum increase in by thallium flux preincubated for 2.5 mins followed by gluatamate addition and measured for 2 mins by thallium flux assay; assay type: cell-based; conditions: filed as positive allosteric modulator, time 4.5 min
[17] = AUC (0 to infinity) in Sprague-Dawley rat at 3 mg/kg, po and measured upto 24 hrs by LC-MS/MS analysis; assay type: ADME, organism-based; set-up: time < 24 hrs, dose 3 mg/kg, route po; conditions: in vivo
Summary of the method: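 Single oral 3 mg/kg dose in mouse, SD rat, beagle dog and cynomolgus monkey. Total plasma exposure after the oral dose gave Cmax, Tmax, AUC0-inf and F. Values are means of two to three animals.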

P-gp (ABCB1) = P-gp (ABCB1) (Homo sapiens, UniProt P08183); assay: Substrate activity at human P-gp assessed as efflux ratio; assay type: ADME; conditions: not told
[18] = Unbound brain-to-plasma concentration ratio in Sprague-Dawley rat at 0.2 mg/kg, iv and measured upto 24 hrs by LC-MS/MS analysis; assay type: ADME, organism-based; conditions: read-out: K(p,uu,brain)
[19] = Genotoxicity in Salmonella typhimurium TA98 in presence of S9 fraction by Ames test; assay type: toxicity, subcellular; conditions: salmonella enterica subsp. enterica serovar typhimurium
Summary of the method: (§3)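 Ames bacterial reverse mutation test in strains TA98 and […], run with and without S9 metabolic activation.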

[20] = Cmax in Cynomolgus monkey at 3 mg/kg, po and measured upto 24 hrs by LC-MS/MS analysis; assay type: ADME, organism-based, Macaca fascicularis; set-up: dose 3 mg/kg, time < 24 hrs, route po; conditions: in vivo
Summary of the method: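 Single oral 3 mg/kg dose in mouse, SD rat, beagle and cyno. Cmax is the peak total plasma concentration. Values are means of two to three animals.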

[21] = Oral bioavailability in CD-1 mouse plasma at 3 mg/kg and measured upto 24 hrs by LC-MS/MS analysis; assay type: ADME, organism-based; summary of the method: as §1
Kv4.3/KChIP2 = Kv4.3/KChIP2 (Homo sapiens, UniProt Q9NS61+Q9UK17); assay: Inhibition of Kv4.3/KChIP2 (unknown origin) at 10 uM; assay type: toxicity
Summary of the method: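 Cardiac ion channel electrophysiology (functional EP) panel, with percent inhibition measured at 10 μM.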

[22] = Protein binding in dog plasma assessed as fraction unbound incubated for 4 hrs by equilibrium dialysis based LC/MS/MS analysis; assay type: ADME, cell-free, Canis lupus familiaris
[23] = Solubility of compound intestinal fluid assessed as AUC administered as active pharmaceutical ingredient (API) formulation; assay type: ADME
[24] = Genotoxicity in Salmonella typhimurium […] in presence of S9 fraction by Ames test; assay type: toxicity, subcellular; conditions: salmonella enterica subsp. enterica serovar typhimurium; summary of the method: as §3
Rattus norvegicus [25] = assay: Reversal of haloperidol-induced catalepsy Sprague-Dawley rat model at 0.3 to 30 mg/kg,po and measured upto 6 hrs; assay type: functional, organism-based; conditions: dose 0.3-30 mg/kg
Summary of the method: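 Time course in the haloperidol (1.5 mg/kg i.p.) catalepsy model in rats after a single 30 mg/kg oral dose, followed for up to 6 h. Satellite rats dosed in parallel gave plasma and CSF exposures.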

Rattus norvegicus [26] = assay: Reversal of haloperidol-induced catalepsy Sprague-Dawley rat model assessed as minimum effective dose administered orally; assay type: functional; conditions: route po, read-out: MED; summary of the method: as §2
[27] = target: Metabotropic glutamate receptor 3 (Rattus norvegicus, UniProt P31422); assay: Positive allosteric modulator activity at rat mGlu3 in human HEK cells co-expressing […] assessed as increase in by thallium flux preincubated for 2.5 mins followed by gluatamate addition by thallium flux assay; assay type: cell-based
[28] = Oral bioavailability in Cynomolgus monkey at 3 mg/kg administered as spray-dried dispersion formulation and measured upto 24 hrs by LC-MS/MS analysis; assay type: ADME, organism-based, Macaca fascicularis; conditions: in vivo
Summary of the method: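 Cynomolgus oral dosing used a spray-dried dispersion of the compound with HPMCP-HP55 polymer at a 25%/75% drug-to-polymer ratio. Oral bioavailability (%F) was determined from plasma exposure.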

Metabotropic glutamate receptor 3, sequence (P31422 whole entry): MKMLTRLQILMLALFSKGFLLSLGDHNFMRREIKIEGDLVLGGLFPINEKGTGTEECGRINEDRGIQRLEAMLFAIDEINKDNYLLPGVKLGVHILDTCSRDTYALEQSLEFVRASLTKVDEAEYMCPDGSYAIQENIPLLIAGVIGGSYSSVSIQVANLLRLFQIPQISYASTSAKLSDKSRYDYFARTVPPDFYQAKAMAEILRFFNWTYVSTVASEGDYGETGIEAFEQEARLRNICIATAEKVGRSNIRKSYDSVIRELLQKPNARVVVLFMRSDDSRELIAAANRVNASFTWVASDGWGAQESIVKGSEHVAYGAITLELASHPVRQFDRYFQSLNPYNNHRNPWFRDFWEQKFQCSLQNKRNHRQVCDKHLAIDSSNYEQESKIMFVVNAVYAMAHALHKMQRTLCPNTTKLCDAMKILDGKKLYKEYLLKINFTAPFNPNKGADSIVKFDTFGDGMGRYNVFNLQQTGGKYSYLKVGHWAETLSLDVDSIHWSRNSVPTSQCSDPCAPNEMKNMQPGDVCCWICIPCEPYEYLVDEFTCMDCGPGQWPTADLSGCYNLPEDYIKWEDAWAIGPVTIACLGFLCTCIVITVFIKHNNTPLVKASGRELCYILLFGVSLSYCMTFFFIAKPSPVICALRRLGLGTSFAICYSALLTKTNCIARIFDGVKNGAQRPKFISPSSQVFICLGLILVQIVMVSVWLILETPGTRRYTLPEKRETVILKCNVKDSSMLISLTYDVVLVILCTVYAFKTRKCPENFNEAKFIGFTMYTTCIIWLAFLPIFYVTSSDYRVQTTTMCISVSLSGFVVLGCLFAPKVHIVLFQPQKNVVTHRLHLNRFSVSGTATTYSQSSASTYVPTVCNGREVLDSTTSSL
Metabotropic glutamate receptor 4 (Rattus norvegicus), sequence (P31423 whole entry): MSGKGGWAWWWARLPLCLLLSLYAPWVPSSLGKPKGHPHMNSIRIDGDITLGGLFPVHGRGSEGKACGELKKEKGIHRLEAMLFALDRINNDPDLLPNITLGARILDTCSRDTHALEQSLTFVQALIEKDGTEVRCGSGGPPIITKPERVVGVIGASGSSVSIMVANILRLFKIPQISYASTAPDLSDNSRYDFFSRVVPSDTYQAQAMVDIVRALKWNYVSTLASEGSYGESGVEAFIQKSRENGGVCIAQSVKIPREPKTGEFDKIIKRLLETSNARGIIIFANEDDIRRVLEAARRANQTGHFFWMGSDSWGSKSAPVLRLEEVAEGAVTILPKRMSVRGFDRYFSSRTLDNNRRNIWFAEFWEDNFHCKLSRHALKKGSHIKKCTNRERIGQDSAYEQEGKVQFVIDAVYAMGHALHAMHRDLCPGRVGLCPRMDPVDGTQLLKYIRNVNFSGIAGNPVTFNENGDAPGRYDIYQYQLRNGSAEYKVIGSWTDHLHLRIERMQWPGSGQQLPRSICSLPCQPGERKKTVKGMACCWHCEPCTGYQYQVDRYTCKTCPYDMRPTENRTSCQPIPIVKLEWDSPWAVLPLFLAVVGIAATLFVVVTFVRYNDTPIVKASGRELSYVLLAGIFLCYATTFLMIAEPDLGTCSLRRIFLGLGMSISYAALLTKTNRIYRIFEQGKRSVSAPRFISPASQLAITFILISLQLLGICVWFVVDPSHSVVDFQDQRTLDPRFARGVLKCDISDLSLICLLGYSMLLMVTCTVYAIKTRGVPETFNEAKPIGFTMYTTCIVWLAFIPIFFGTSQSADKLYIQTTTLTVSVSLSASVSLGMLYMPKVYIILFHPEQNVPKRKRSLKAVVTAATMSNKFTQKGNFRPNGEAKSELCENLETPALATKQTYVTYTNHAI
Kv4.3/KChIP2, sequence (Q9UK17 whole entry): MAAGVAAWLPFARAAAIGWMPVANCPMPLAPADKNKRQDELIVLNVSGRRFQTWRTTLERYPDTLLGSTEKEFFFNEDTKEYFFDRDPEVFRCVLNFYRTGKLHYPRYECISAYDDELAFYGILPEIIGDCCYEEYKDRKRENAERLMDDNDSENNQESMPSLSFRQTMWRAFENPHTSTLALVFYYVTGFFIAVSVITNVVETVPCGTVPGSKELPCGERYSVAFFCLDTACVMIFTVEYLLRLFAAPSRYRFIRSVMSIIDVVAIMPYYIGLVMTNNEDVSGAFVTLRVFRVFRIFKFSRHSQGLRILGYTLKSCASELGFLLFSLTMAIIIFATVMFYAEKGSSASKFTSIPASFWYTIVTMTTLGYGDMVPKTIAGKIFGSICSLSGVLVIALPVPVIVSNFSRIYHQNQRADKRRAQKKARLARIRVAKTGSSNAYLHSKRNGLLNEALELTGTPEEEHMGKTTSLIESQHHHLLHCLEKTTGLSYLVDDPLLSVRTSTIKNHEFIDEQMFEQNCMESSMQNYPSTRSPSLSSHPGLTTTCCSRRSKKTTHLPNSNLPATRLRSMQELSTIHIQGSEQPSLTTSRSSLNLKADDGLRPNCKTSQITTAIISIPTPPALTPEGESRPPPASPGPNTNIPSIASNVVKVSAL
Kv4.3/KChIP2, sequence (Q9NS61 whole entry): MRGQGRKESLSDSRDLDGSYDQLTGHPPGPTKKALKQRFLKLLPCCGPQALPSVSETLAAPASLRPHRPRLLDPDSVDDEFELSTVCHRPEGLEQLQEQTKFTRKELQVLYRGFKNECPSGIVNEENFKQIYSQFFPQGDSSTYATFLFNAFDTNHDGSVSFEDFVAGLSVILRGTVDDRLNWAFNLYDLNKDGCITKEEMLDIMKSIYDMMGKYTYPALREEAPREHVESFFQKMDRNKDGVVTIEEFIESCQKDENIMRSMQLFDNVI
P-gp (ABCB1), sequence (P08183 whole entry): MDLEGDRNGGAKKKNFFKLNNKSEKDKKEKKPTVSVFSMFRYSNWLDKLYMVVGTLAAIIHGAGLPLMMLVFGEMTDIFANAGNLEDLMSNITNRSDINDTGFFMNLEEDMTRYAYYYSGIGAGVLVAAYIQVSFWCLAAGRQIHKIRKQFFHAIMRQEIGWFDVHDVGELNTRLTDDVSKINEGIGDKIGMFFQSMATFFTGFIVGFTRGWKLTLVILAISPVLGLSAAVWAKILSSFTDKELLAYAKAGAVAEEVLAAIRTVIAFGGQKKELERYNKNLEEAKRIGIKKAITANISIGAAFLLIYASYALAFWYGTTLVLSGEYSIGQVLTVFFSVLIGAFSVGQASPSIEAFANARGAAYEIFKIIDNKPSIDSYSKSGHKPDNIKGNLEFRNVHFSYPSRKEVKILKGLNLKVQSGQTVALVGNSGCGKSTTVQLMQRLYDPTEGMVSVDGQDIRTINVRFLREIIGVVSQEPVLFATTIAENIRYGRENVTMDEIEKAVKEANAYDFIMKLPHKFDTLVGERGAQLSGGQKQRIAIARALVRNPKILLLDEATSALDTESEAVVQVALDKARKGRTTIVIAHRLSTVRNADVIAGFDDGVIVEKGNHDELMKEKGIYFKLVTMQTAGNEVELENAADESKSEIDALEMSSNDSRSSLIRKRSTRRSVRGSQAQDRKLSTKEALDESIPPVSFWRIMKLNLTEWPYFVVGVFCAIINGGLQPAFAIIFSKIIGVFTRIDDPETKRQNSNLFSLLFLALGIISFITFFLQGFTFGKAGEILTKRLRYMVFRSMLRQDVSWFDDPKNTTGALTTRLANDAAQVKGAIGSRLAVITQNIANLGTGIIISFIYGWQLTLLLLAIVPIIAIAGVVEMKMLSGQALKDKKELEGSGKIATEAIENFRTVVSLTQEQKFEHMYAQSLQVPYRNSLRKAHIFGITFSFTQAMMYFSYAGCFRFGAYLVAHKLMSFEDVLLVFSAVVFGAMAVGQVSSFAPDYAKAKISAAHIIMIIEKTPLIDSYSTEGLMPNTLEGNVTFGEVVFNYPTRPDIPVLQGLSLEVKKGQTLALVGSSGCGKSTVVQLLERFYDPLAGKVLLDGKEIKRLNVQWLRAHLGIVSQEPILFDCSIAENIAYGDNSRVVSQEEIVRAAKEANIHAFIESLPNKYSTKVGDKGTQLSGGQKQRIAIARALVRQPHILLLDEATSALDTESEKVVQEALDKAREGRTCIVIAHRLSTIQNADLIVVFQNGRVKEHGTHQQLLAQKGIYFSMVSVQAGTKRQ
Metabotropic glutamate receptor 6, sequence (O15303 whole entry): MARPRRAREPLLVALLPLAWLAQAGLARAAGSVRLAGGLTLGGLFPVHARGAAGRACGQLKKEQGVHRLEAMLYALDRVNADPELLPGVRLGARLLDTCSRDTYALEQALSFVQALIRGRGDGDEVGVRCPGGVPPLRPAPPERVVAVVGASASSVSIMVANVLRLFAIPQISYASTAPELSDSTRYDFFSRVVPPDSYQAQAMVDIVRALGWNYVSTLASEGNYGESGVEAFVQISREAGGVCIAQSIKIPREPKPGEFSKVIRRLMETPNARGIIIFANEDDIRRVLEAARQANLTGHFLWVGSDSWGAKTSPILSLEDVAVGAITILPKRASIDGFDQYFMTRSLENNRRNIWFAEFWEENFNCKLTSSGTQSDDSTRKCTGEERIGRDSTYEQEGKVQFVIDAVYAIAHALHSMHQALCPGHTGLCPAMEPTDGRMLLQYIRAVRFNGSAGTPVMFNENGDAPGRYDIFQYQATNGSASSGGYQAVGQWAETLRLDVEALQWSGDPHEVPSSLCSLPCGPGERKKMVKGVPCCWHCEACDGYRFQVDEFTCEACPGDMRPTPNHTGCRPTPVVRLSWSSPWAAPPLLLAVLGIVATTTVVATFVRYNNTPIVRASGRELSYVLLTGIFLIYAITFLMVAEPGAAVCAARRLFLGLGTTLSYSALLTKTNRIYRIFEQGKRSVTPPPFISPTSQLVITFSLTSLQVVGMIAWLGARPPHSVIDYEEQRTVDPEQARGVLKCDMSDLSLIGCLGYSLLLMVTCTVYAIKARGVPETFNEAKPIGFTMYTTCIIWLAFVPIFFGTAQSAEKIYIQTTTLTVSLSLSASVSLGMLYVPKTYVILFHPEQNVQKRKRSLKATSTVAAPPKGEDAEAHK

`FC(F)(F)c1nccc2cc(Nc3n[nH]c4ncccc34)ccc12` gave a Vd [1] of 9.93 L/kg, a concentration [2] of 322 nM and a Tmax [3] of 1 h. For the same compound, the Vd [4] was 4.3 L/kg, the Activity (Rattus norvegicus [5]) was “Dose-Dependent Effect” and the bioavailability [6] was 100%. It also gave a clearance [7] of 37.7 mL/min/kg, a CLint scaled at 1 µM [8] of 9.1 mL/min/kg and a Kp at 24 h [9] of 1.51. The solubility [10] was under 5 µg/mL, the fraction unbound at 4 h [11] was 0.016 and the CLint scaled at 1 µM [12] was 18.1 mL/min/kg. For the same compound, the fraction unbound at 4 h [13] was 0.015, the EC50 [14] was over 10 µM and the bioavailability [15] was 31.6%. It also gave an Emax [16] of 132%, an AUC(0-inf) [17] of 9.66 µM·h and an efflux ratio (P-gp (ABCB1)) of 1.3. The Kp uu at 24 h [18] was 0.09, the Activity [19] was “Non-Toxic” and the Cmax [20] was 260 nM. It also gave a bioavailability [21] of 79%, an inhibition at 10 µM (Kv4.3/KChIP2) of under 50% and a fraction unbound at 4 h [22] of 0.014. The AUC [23] was 25300 ng·h/mL, the Activity [24] was “Non-Toxic” and the Activity (Rattus norvegicus [25]) was “Active”. The minimal effective dose (Rattus norvegicus [26]) was 1 mg/kg, the EC50 [27] was over 10 µM and the bioavailability [28] was 58%.
